Experiments:
Cytochrome P450 2C19 = Cytochrome P450 2C19 (Homo sapiens, UniProt P33261); test: Inhibition of CYP2C19; type: ADME
[1] = target: Nitric oxide synthase, inducible (Homo sapiens, UniProt P35228); test: Inhibition of human iNOS expressed in baculovirus-infected insect sf9 cells assessed as conversion of [3H]-L-arginine to [3H]-L-citrulline preincubated for 15 mins with compound measured after 45 mins by scintillation counting
Hepatocyte [2] = test: Metabolic stability in rat liver hepatocytes assessed as compound turnover after 120 mins; type: ADME, cell-based; settings: 2 h
Cytochrome P450 3A4 = Cytochrome P450 3A4 (Homo sapiens, UniProt P08684); test: Inhibition of CYP3A4; type: ADME
Rattus norvegicus [3] = test: Antiallodynic activity in L5/L6 SNL Sprague-Dawley rat model of […] model assessed as reversal of mechanical force-induced allodynia at 30 mg/kg, ip measured after 30 mins; type: functional; settings: route intraperitoneal
How it was run: (§1)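 Sprague-Dawley rats under halothane had L5 and L6 spinal nerves tightly ligated with 4-0 silk distal to the DRG, then recovered singly housed. Drug given intraperitoneally. Mechanical withdrawal threshold and radiant-heat withdrawal latency of the affected hind paw were measured.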

Cytochrome P450 1A2 = target: T1, Cytochrome P450 1A2 (Homo sapiens, UniProt P05177); test: Inhibition of CYP1A2; type: ADME
T1 sequence (P05177 whole entry): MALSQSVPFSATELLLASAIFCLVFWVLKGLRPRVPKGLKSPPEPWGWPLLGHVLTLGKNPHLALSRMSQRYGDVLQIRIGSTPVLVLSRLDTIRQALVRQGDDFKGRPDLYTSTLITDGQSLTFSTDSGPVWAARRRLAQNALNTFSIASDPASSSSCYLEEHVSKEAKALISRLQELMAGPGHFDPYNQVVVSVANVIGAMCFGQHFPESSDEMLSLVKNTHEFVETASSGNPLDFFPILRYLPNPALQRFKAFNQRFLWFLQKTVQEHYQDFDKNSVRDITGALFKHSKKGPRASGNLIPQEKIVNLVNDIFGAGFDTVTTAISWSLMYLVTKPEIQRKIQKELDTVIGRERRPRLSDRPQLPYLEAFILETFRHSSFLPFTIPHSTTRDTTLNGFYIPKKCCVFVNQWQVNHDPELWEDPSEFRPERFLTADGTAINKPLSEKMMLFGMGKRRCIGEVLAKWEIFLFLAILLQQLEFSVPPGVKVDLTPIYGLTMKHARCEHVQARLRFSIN

Hepatocyte [4] = test: Metabolic stability in primates liver hepatocytes assessed as compound turnover after 120 mins; type: ADME, cell-based; settings: 2 h
[5] = Metabolic stability in dog liver hepatocytes assessed as compound turnover after 120 mins; type: ADME, cell-based, Canis lupus familiaris, Hepatocyte; settings: 2 h
Cytochrome P450 2D6 = Cytochrome P450 2D6 (Homo sapiens, UniProt P10635); test: Inhibition of CYP2D6; type: ADME
[6] = Vasoconstrictive activity in U46619 precontracted human arteries assessed as inhibition of acetylcholine-induced vasorelaxation at 100 uM after 50 mins in presence of L-arginine; type: tissue-based, Artery
How it was run: (§2)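 Human resistance artery rings (~2 mm) from surgical tissue, wire-mounted in myograph baths of Krebs PSS at 37 °C, gassed with 95% O2/5% CO2. […] Compound given 50 min with or without L-arginine, then U46619 preconstriction and ACh curves (1×10⁻¹⁰ to 1×10⁻⁵ M). Responses as % of maximal U46619 contraction.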

[7] = Vasoconstrictive activity in U46619 precontracted human arteries assessed as inhibition of acetylcholine-induced vasorelaxation at 100 uM after 50 mins; type: tissue-based, Artery; how it was run: as §2
Hepatocyte [8] = test: Metabolic stability in human liver hepatocytes assessed as compound turnover after 120 mins; type: ADME, cell-based; settings: 2 h
Rattus norvegicus [9] = test: Antihyperalgesic activity in L5/L6 SNL Sprague-Dawley rat model of […] model assessed as reversal of thermal hyperalgesia at 30 mg/kg, ip measured after 30 mins; type: functional; settings: route intraperitoneal; how it was run: as §1
[10] = target: Sodium-dependent noradrenaline transporter (Homo sapiens, UniProt P23975); test: Displacement of [3H]nisoxetine from human NET expressed in CHO cells after 120 mins by scintillation counting; type: cell-based
How it was run: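 Membranes from hNET-transfected CHO cells (20 μg protein) incubated 120 min at 4 °C with 1 nM [3H]nisoxetine in 50 mM Tris-HCl pH 7.4, 120 mM NaCl, 5 mM KCl. Nonspecific binding defined with 1 μM desipramine. Filtered on PEI-soaked GF/B and counted.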

Cytochrome P450 2C9 = Cytochrome P450 2C9 (Homo sapiens, UniProt P11712); test: Inhibition of CYP2C9; type: ADME
[11] = target: T2, Muscarinic acetylcholine receptor M5 (Homo sapiens) (UniProt P08912); test: Inhibition of human muscarinic M5 receptor at 10 uM
T2 sequence (whole entry): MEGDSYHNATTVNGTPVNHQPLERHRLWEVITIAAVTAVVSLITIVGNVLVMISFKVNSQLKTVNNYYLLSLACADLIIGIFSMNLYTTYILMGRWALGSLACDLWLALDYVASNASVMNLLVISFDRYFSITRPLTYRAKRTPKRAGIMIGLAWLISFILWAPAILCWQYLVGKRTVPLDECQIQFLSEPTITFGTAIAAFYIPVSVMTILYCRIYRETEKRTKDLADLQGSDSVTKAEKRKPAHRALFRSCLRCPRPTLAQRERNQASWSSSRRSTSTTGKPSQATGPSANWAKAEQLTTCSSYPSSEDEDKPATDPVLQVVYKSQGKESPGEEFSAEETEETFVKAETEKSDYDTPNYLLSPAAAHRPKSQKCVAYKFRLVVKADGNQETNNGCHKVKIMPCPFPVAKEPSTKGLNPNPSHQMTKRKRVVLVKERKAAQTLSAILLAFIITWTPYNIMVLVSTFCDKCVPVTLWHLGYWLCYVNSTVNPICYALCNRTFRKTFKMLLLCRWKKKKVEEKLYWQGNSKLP
How it was run: (§3)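 Broad in vitro receptor binding screen at one concentration, 10 μM. Specific binding taken as total minus nonspecific binding with excess unlabeled ligand. […] A reference compound was run concurrently in each assay.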

[12] = target: Muscarinic acetylcholine receptor M3 (Homo sapiens) (UniProt P20309); test: Inhibition of human muscarinic M3 receptor at 10 uM; how it was run: as §3
[13] = target: T3, Muscarinic acetylcholine receptor M4 (Homo sapiens) (UniProt P08173); test: Inhibition of human muscarinic M4 receptor at 10 uM; how it was run: as §3
T3 sequence (whole entry): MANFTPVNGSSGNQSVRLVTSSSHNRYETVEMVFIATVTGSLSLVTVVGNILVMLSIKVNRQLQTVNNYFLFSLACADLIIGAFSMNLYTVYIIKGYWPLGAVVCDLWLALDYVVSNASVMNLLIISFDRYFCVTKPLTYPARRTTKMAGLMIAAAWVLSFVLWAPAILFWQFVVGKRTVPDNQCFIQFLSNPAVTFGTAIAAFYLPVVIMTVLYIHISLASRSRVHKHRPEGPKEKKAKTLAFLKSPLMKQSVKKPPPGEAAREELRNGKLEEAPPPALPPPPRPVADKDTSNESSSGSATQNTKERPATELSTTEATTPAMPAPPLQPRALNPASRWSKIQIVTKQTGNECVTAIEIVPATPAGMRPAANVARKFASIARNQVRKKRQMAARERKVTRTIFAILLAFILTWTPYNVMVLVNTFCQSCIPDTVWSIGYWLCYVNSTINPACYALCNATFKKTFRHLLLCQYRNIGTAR

[14] = Inhibition of sigma receptor at 10 uM; how it was run: as §3
[15] = target: Mu-type opioid receptor (Homo sapiens) (UniProt P35372); test: Inhibition of mu opioid receptor at 10 uM; how it was run: as §3
[16] = target: T4, Muscarinic acetylcholine receptor M1 (Homo sapiens) (UniProt P11229); test: Inhibition of human muscarinic M1 receptor at 10 uM; how it was run: as §3
T4 sequence (whole entry): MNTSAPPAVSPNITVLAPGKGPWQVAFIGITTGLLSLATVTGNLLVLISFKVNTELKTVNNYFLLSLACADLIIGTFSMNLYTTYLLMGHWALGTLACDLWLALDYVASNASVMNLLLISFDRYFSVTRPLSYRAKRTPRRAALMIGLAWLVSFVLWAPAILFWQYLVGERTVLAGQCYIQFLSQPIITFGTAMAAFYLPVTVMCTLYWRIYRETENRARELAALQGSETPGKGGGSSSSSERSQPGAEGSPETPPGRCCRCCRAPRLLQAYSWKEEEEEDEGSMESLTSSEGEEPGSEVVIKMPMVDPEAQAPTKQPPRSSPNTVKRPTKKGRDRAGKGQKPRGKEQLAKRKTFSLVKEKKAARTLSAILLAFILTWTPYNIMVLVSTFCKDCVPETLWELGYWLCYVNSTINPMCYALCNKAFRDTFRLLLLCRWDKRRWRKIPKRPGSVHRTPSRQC

[17] = target: T5, Muscarinic acetylcholine receptor M2 (Homo sapiens) (UniProt P08172); test: Inhibition of human muscarinic M2 receptor at 10 uM; how it was run: as §3
T5 sequence (whole entry): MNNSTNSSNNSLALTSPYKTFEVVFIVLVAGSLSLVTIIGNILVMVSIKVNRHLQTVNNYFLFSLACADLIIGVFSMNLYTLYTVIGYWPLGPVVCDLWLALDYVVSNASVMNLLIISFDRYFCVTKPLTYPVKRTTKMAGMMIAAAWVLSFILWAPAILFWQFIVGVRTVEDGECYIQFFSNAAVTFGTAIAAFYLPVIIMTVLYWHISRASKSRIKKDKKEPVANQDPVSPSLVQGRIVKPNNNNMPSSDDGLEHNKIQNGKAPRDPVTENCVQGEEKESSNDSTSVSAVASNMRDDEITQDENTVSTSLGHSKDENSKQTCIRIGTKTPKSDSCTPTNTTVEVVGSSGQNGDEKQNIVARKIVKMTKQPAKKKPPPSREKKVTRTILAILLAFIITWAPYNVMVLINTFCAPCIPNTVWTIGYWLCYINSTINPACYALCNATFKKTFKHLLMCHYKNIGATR

Sequence of Cytochrome P450 2C19 (P33261 whole entry): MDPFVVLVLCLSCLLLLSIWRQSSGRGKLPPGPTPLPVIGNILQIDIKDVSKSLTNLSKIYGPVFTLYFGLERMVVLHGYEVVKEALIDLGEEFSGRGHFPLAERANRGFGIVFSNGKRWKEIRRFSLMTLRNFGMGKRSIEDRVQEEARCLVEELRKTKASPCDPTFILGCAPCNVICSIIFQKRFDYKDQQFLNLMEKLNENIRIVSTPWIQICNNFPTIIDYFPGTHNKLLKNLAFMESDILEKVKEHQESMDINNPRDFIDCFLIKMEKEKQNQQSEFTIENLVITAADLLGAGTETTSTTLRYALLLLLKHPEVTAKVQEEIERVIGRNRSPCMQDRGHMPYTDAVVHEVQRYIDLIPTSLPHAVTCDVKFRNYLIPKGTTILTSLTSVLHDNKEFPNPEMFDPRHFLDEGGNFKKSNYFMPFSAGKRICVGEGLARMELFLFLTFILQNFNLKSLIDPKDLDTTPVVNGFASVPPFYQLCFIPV
Sequence of Sodium-dependent noradrenaline transporter (P23975 whole entry): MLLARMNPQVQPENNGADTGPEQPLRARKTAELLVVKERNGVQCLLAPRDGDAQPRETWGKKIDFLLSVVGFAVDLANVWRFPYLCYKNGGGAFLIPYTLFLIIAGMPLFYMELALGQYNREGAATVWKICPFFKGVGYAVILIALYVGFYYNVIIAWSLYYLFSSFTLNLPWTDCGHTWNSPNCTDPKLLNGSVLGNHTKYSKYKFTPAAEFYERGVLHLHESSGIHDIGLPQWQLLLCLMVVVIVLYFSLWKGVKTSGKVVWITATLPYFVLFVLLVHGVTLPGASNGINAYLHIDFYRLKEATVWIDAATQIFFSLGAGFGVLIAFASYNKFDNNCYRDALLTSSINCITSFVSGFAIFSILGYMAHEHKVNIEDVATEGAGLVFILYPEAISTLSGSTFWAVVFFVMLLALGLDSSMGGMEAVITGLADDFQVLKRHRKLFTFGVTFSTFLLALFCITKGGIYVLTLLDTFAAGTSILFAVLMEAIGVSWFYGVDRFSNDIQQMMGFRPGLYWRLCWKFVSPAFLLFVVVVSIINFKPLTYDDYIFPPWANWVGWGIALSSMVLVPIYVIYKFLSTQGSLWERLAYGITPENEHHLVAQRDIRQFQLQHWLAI
Sequence of Cytochrome P450 2C9 (P11712 whole entry): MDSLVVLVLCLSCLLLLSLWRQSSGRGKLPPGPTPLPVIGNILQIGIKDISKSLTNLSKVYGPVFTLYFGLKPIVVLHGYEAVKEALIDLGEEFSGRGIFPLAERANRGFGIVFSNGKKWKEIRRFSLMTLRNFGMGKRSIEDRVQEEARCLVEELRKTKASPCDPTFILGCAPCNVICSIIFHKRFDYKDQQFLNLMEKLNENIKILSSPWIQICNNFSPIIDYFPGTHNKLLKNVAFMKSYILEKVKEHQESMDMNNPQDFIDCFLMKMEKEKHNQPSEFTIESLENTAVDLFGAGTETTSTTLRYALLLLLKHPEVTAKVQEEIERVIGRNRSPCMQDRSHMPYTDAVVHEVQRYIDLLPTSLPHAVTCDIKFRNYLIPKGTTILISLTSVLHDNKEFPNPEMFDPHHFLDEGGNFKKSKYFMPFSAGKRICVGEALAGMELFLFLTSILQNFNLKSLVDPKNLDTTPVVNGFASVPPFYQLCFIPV
Sequence of Cytochrome P450 2D6 (P10635 whole entry): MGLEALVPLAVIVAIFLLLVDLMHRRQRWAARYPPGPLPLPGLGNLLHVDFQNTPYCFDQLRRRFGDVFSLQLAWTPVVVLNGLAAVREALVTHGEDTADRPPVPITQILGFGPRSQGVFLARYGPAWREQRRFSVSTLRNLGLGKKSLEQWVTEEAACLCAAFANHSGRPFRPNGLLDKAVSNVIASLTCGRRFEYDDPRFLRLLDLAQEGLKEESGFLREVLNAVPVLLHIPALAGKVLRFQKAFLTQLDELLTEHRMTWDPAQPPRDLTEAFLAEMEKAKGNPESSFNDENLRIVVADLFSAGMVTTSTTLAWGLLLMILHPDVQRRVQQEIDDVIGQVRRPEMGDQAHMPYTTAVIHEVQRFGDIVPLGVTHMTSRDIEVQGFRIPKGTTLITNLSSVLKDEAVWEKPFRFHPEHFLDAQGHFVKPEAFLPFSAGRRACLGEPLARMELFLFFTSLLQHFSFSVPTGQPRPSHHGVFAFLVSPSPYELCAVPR
Sequence of Cytochrome P450 3A4 (P08684 whole entry): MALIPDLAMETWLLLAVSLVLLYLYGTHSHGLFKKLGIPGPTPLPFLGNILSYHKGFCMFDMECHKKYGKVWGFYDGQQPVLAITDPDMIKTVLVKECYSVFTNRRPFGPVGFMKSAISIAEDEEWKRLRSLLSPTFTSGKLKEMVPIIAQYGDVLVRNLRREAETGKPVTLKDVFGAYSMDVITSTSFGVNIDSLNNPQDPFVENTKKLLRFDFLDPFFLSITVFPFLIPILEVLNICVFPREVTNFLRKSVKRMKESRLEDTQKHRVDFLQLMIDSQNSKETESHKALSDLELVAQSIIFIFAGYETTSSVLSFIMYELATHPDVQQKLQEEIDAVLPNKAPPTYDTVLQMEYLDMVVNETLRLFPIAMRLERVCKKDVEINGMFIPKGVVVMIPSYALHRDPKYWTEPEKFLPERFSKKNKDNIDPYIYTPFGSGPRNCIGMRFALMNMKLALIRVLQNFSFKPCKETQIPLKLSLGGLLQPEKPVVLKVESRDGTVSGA
Sequence of Mu-type opioid receptor (Homo sapiens) (P35372 whole entry): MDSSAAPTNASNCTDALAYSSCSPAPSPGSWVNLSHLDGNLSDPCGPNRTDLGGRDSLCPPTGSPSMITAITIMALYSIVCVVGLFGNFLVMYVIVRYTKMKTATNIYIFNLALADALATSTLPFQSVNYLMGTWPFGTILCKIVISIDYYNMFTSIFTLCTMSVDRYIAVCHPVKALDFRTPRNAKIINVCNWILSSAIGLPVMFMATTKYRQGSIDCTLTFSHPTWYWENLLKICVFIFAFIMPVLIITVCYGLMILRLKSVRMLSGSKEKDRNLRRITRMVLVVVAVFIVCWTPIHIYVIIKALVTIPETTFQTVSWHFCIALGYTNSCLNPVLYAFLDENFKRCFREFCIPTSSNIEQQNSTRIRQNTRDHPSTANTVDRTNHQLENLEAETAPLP
Sequence of Muscarinic acetylcholine receptor M3 (Homo sapiens) (P20309 whole entry, looked up): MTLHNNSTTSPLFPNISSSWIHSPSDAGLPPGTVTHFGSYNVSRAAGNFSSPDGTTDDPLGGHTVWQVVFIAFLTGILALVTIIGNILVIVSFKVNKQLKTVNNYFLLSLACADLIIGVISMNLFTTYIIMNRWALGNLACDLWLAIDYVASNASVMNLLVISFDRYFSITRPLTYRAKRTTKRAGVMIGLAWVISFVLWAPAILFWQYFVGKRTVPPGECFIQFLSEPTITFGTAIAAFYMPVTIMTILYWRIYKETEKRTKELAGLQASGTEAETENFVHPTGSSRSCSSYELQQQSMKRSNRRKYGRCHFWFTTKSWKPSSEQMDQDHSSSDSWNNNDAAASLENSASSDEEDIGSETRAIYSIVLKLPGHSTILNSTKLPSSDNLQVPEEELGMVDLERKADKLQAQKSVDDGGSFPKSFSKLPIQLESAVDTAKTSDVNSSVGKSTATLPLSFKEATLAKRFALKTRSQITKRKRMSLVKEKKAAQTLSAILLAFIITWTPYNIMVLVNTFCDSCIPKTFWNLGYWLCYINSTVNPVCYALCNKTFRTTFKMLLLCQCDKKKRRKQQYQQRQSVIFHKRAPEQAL
Sequence of Nitric oxide synthase, inducible (P35228 whole entry): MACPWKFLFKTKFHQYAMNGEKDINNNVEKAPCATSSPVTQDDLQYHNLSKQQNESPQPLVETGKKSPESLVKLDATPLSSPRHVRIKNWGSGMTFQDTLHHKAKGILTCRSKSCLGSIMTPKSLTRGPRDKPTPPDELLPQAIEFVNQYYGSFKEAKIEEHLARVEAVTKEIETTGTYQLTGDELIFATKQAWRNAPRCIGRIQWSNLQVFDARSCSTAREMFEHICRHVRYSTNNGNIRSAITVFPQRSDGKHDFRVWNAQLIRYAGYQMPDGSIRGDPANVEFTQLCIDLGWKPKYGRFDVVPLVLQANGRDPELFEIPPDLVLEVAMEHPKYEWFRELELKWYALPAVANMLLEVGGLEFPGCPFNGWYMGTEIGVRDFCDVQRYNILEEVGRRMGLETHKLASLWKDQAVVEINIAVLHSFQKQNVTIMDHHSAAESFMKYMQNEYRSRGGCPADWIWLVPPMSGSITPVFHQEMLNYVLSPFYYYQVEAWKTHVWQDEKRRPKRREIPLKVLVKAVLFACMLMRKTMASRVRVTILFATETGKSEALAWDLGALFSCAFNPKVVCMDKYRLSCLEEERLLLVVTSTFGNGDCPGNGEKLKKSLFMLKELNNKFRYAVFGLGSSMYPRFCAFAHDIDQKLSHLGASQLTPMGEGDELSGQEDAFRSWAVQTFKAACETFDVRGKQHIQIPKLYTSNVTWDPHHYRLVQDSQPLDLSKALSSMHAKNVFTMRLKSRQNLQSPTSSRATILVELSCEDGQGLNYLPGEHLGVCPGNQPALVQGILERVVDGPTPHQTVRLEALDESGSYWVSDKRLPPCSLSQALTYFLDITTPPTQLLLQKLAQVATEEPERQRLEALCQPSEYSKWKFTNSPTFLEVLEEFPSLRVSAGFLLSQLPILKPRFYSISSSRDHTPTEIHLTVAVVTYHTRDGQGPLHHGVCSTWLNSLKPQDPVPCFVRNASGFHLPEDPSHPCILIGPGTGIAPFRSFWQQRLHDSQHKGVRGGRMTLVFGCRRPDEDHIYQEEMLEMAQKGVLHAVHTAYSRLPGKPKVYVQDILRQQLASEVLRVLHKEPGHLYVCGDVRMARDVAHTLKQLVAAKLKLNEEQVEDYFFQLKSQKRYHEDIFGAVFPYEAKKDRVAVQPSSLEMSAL

SMILES: CNC1CCCC(c2c[nH]c3ccc(NC(=N)c4cccs4)cc23)C1.Cl (single isomer, unassigned; (+))
- IC50 (Cytochrome P450 2C19): > 100 µM
- IC50 [1]: 6.76 µM
- Stability (Hepatocyte [2]): Stable
- IC50 (Cytochrome P450 3A4): 100 µM
- Activity (Rattus norvegicus [3]): 90%
- IC50 (Cytochrome P450 1A2): Not Active
- Stability (Hepatocyte [4]): Stable
- Stability [5]: Stable
- IC50 (Cytochrome P450 2D6): 5.14 µM
- Activity [6]: Non-toxic
- Activity [7]: Non-toxic
- Stability (Hepatocyte [8]): Stable
- Activity (Rattus norvegicus [9]): 96%
- IC50 [10]: 1 µM
- IC50 (Cytochrome P450 2C9): Not Active

SMILES: CNC1CCCC(c2c[nH]c3ccc(NC(=N)c4cccs4)cc23)C1 (single isomer, unassigned; (+))
- inhibition [11]: 87%
- inhibition [12]: 88%
- inhibition [13]: 93%
- inhibition [14]: 61%
- inhibition [15]: 53%
- inhibition [16]: 80%
- inhibition [17]: 87%
